Screens deposited in PubChem BioAssay by several laboratories.
APOBEC3G inh – APOBEC3G (human) deaminase inhibition; inhibition, % at 20 µM; 330,000 compounds, 0.28% hits; recombinant A3G, ssDNA deamination FAM/TAMRA fluorescence; Q9HC16;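 active means inhibition of at least 40% at 20 µM, with no more than 30% in the related APOBEC3A deaminase screen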
ABHD5 PLIN5 PPI – blocks binding of human ABHD5 to perilipin-5. Q00G26+Q8WTS1. Split G. princeps luciferase complementation, luminescence, 4 h. inhibition, % at 4 µM. 360,000 compounds, 0.78% hits. AID 602281;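 active means inhibition above the mean inhibition across every tested compound plus 3 SD, cut at about 22% in these data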
FN deposit inh – fibronectin deposition inhibition | AH1F fibroblasts, Alexa488-fibronectin deposition fluorescence, overnight | 350,000 compounds, 0.086% hits | inhibition, % at 12.6 µM | AID 743247;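 active means mean inhibition across replicates of 30% or more, regardless of how many single replicates reach that level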
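Assay system: AH1F fibroblast monolayer, labelled fibronectin deposition. Amount: 10000 cells per well. Also added: labelled fibronectin 24 nM. Compound: single-point pinned compound. Incubation: cell attachment 1 h, compound and FN exposure overnight. Detection: fluorescence after three HBSS washes, excitation 485 nm, emission 525 nm. Read-out: inhibition of fibronectin deposition signal.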
APOBEC3A inh – human APOBEC3A DNA deaminase inhibition | recombinant A3A, FAM/TAMRA ssDNA deamination fluorescence | P31941 | AID 493011 | 330,000 compounds, 0.41% hits | inhibition, % at 20 µM;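 active means at least 40% inhibition at 20 µM here, with at most 30% in a related deaminase screen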
Each line names hits and unclear results; the compound was inactive in the other large screens; ! = not active in a repeat. The list is not random: actives were taken first. Their share in the collection is about 1.2%.

Cc1c(C(=O)OCCOC(C)C)[nH]c2c1C(=O)CC(c1ccco1)C2 (configuration not stated)	ABHD5 PLIN5 PPI 30.4 (no result: FN deposit inh)
CC[C@@H](C)[C@@H]1CN([C@@H](C)CN2CCC[C@H]2CN2C(N)=NC[C@H]2CC(C)C)C(=N)N1CCc1ccc(Cl)c(Cl)c1	ABHD5 PLIN5 PPI 29.6
O=C(NCC[C@H]1CC[C@H](NS(=O)(=O)c2cccc(Cl)c2)[C@H](CO)O1)c1cnccn1	none (no result: APOBEC3G inh, ABHD5 PLIN5 PPI, APOBEC3A inh)
O=C1N[C@@H](Cc2ccccc2)COCc2cnnn2CC[C@@H]1Cc1ccc(-c2ccccc2)cc1	none (no result: APOBEC3G inh, ABHD5 PLIN5 PPI, APOBEC3A inh)
COc1ccc(NC(=O)COc2ccc(/C=N/n3c(C)nnc3C)cc2OC)cc1	none (no result: FN deposit inh)
N#CC(c1nc2ccccc2nc1N1CCCC1)S(=O)(=O)c1ccccc1 (configuration not stated)	none (no result: FN deposit inh)
C[C@@H]1CN([C@H](C)CO)S(=O)(=O)c2ccc(-c3ccc(C#N)cc3)cc2O[C@H]1CN(C)C(=O)CN(C)C	none (no result: APOBEC3G inh, ABHD5 PLIN5 PPI, APOBEC3A inh)
Cc1nc2ccccc2c(C)c1CC(=O)N(CC(C)C)c1c(N)n(Cc2ccccc2)c(=O)[nH]c1=O	none (no result: FN deposit inh)
CC(C)NC(=O)Nc1ccc2c(c1)CC(=O)N([C@H](C)CO)C[C@H](C)[C@H](CN(C)C)O2	none (no result: APOBEC3G inh, ABHD5 PLIN5 PPI, APOBEC3A inh)
CN1C(=O)c2cc(NC(=O)C3CC3)ccc2OC[C@H]2O[C@@H](CC(=O)O)CC[C@@H]21	none (no result: APOBEC3G inh, ABHD5 PLIN5 PPI, APOBEC3A inh)
CC(/C=C/c1ccco1)=N/NC(=O)c1ccccc1Cl	ABHD5 PLIN5 PPI 22.1
CCn1nc(NC(=O)C(C)C)c2cc3cccc(C)c3nc21	none
O=C(CSc1nnc(CNc2ccc(F)cc2)n1Cc1ccco1)NC1CC1	ABHD5 PLIN5 PPI 22.1
Oc1ccc(-c2n[nH]c(=S)n2Cc2ccco2)cc1	APOBEC3G inh 49.4 (no result: FN deposit inh)
CC1CCN(c2nc(-c3ccco3)c3c(c2C#N)CC(C)(C)OC3)CC1	ABHD5 PLIN5 PPI 22.8
Clc1cccc(OCCN2CCN(CCOc3cccc(Cl)c3)CC2)c1	ABHD5 PLIN5 PPI 22.8
COCCn1c(C)cc(C(=O)COC(=O)c2cccc(O)c2)c1C	none
CCC1(CC)NC(=O)N(CC(=O)N2N=C(c3ccc(Cl)cc3)CC2c2ccco2)C1=O (configuration not stated)	ABHD5 PLIN5 PPI 22.1 (no result: FN deposit inh)
CC(C)CC#Cc1ccc2c(c1)O[C@@H](CN(C)Cc1ccccn1)[C@H](C)CN([C@H](C)CO)S2(=O)=O	none (no result: APOBEC3G inh, ABHD5 PLIN5 PPI, APOBEC3A inh)
CCCCCCCCn1c2c(c(=N)c3ccccc31)CCC2	none
CC(NC(=O)CSc1ccc(S(=O)(=O)N2CCOCC2)cn1)c1ccc(Cl)cc1Cl (configuration not stated)	FN deposit inh 30.3 (no result: APOBEC3G inh, APOBEC3A inh)
CC(C)(C)NC(=O)CSc1nc2ccc(NC(=O)CSc3nnnn3Cc3ccccc3)cc2s1	none (no result: FN deposit inh)
Cc1noc(C)c1S(=O)(=O)N(C)C[C@@H]1OCCCC[C@@H](C)Oc2ccc(NC(=O)Nc3ccc(F)cc3)cc2C(=O)N([C@@H](C)CO)C[C@@H]1C	none (no result: APOBEC3G inh, ABHD5 PLIN5 PPI, APOBEC3A inh)
C[C@H]1CN([C@@H](C)CO)S(=O)(=O)c2ccc(-c3ccccc3F)cc2O[C@H]1CN(C)Cc1cccnc1	none (no result: APOBEC3G inh, ABHD5 PLIN5 PPI, APOBEC3A inh)
CCCC(=O)Nc1ccc2c(c1)OC[C@@H](C)N(C(=O)CN(C)C)C[C@H](C)[C@H](OC)CN(C)C2=O	none (no result: APOBEC3G inh, ABHD5 PLIN5 PPI, APOBEC3A inh)
Cc1ccccc1COC(=O)c1nn(-c2ccccc2)nc1N	FN deposit inh 31.0
CC(=O)N(C)C[C@@H]1Oc2c(cccc2N(C)C)C(=O)N(C)C[C@H]1C	none (no result: APOBEC3G inh, ABHD5 PLIN5 PPI, APOBEC3A inh)
COc1cc2c(cc1OC)-c1n[nH]c(=S)n1C(C)(C)C2	APOBEC3G inh 48.1
CNCc1ccccc1Sc1ccc(O)c(O)c1	ABHD5 PLIN5 PPI 23.0 (no result: APOBEC3G inh, APOBEC3A inh)
COc1ccc(-c2cnc3c(c2)C(=O)N([C@H](C)CO)C[C@@H](C)[C@H](CN(C)S(C)(=O)=O)O3)cc1	none (no result: APOBEC3G inh, ABHD5 PLIN5 PPI, APOBEC3A inh)
CS(=O)(=O)c1cc([N+](=O)[O-])c(Sc2nc3ccccc3[nH]2)c([N+](=O)[O-])c1	ABHD5 PLIN5 PPI 48.3 (no result: FN deposit inh)
COCC(=O)Nc1ccc2c(c1)C(=O)N(C)C[C@@H](OC)[C@@H](C)CN(Cc1ccncc1)[C@@H](C)CO2	none (no result: APOBEC3G inh, ABHD5 PLIN5 PPI, APOBEC3A inh)
O=C(O)c1ccc(-c2ccc(/C=C3\NC(=O)N(Cc4ccc(Cl)cc4)C3=O)o2)cc1Cl	ABHD5 PLIN5 PPI 28.4
COc1ccc2c3c(n(C)c2c1)[C@@H](CO)N(S(C)(=O)=O)CC31CCN(C(=O)c2ccccn2)CC1	none (no result: APOBEC3G inh, ABHD5 PLIN5 PPI, APOBEC3A inh)
COc1ccc(S(=O)(=O)C(C#N)c2nc3ccccc3nc2N2CCCCC2)cc1 (configuration not stated)	APOBEC3G inh 41.2 (no result: FN deposit inh)
COc1ccc2cc(CN(CCc3ccccc3)Cc3nnnn3Cc3ccco3)c(=O)[nH]c2c1	ABHD5 PLIN5 PPI 22.1 (no result: FN deposit inh)
Cc1ccc(NC(=O)c2ccc([N+](=O)[O-])o2)cc1S(=O)(=O)N1CCOCC1	none (no result: FN deposit inh)
CC(CSc1n[nH]c(=S)s1)c1ccccc1 (configuration not stated)	none (no result: APOBEC3G inh, APOBEC3A inh)
O=CC1=C(N2CCOCC2)/C(=C\c2ccccc2)CC1	ABHD5 PLIN5 PPI 22.0
C[C@H]1CN(C)C(=O)c2cccc(NS(C)(=O)=O)c2O[C@H]1CN(C)S(C)(=O)=O	none (no result: APOBEC3G inh, ABHD5 PLIN5 PPI, APOBEC3A inh)
CC(=O)C1=C(O)C(=O)N(c2ccc(O)cc2)C1c1ccc([N+](=O)[O-])cc1 (configuration not stated)	FN deposit inh 36.0
CC1CCCN(S(=O)(=O)c2ccc(NC(=O)Cn3nnc(-c4ccccc4F)n3)cc2)C1 (configuration not stated)	ABHD5 PLIN5 PPI 22.3 (no result: FN deposit inh)
O=C(NC1=NCCS1)C1CCN(S(=O)(=O)c2ccc(Cl)cc2)CC1	none
CNC[C@H](CC1CCCCC1)NC[C@H](Cc1ccccc1)NCCC12CC3CC(CC(C3)C1)C2	FN deposit inh 60.1
CC(=O)Nc1ccc(C=CC=Cc2cccc([N+](=O)[O-])c2)cc1	ABHD5 PLIN5 PPI 22.1 (no result: APOBEC3G inh, FN deposit inh, APOBEC3A inh)
O=C(CN1CCCN(S(=O)(=O)c2ccc(Br)s2)CC1)Nc1ccc(Cl)cc1	ABHD5 PLIN5 PPI 50.1 (no result: FN deposit inh)
N#CC1=C(N2CCOCC2)/C(=C\c2ccccc2)CC1	none
COC(=O)c1cc(C(=O)c2ccc(C(C)(C)C)cc2)c[nH]1	FN deposit inh 42.9
COc1cccc(-n2nnnc2SCC(=O)Nc2ccccc2OC)c1	none
